Measurements as given in ChEMBL document CHEMBL1124531, “Intercalating agents with covalent bond forming capability. A novel type of potential anticancer agents. 2. Derivatives of chrysophanol and emodin” (1989).

How the values were obtained:
HL-60 = assay: Inhibitory activity against human acute promyelocytic leukemia cells(HL-60) cell growth on 72 hr of exposure of the compound.; type: functional; conditions: HL-60, 72 h, read-out: ID50 (the source's name)
Nucleic Acid [1] = assay: Ratio for human acute promyelocytic leukemia cells(HL-60) cell growth inhibition and [3H]TdR incorporation into DNA in HL-60 cells; type: functional, cell-based
L1210 = assay: Inhibitory activity against murine L1210 leukemic cell growth; type: functional; conditions: Mus musculus, read-out: ID50 (the source's name)
Nucleic Acid [2] = assay: Inhibitory activity against [3H]TdR incorporation into DNA in HL-60 cells during the initial 30-min period.; type: functional, cell-based; conditions: Homo sapiens
Summary of the method: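 HL-60 cells (2.5 × 10^6/mL) preincubated 15 min with compound at four to six concentrations in 0.2% DMSO, then pulsed with [3H-methyl]TdR (1 μCi, 0.15 nmol/mL) for 30 min; radioactivity in isolated DNA fraction counted; compound-free DMSO control as reference.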

SMILES | IC50 (HL-60) [µM] | Ratio (Nucleic Acid [1]) | IC50 (L1210) [µM] | ID50 (Nucleic Acid [2]) [µM]
CCNCc1cc(OC)c2c(c1)C(=O)c1cccc(OC)c1C2=O | 48 | 0.6 | 1.2 | 29
COc1cc(O)c2c(c1)C(=O)c1cc(CN(CCCl)CCCl)cc(O)c1C2=O | 0.61 | 19.7 |  | 12
COc1cc(OC)c2c(c1)C(=O)c1cc(CBr)cc(OC)c1C2=O | 84 | 0.14 | 0.68 | 12
CCNCc1cc(O)c2c(c1)C(=O)c1cccc(O)c1C2=O | 8.7 | 2.1 | 0.77 | 18
CNC(=O)OCCN(CCOC(=O)NC)Cc1cc(OC)c2c(c1)C(=O)c1cccc(OC)c1C2=O | 9.5 | 0.99 | 72 | 9.4
CCN(CC)Cc1cc(OC)c2c(c1)C(=O)c1cccc(OC)c1C2=O | 30 | 6.3 | 130 | 19
COc1cc(CN(CCO)CCO)cc2c1C(=O)c1c(O)cccc1C2=O | 21 | 4.2 | > 24 | 89
O=C1c2cccc(O)c2C(=O)c2c(O)cc(CN3CCCCC3)cc21 | 2.8 | 22.5 | 4 | 63
COc1cc(OC)c2c(c1)C(=O)c1cc(CN(CCCl)CCCl)cc(OC)c1C2=O | 2 | 4.5 | 2.7 | 8.9
COc1cc(CN(CCCl)CCCl)cc2c1C(=O)c1c(O)cccc1C2=O | 0.39 | 38.5 |  | 15
CCN(CC)Cc1cc(OC)c2c(c1)C(=O)c1cccc(O)c1C2=O | 5.2 | 2.7 | 12 | 14
CCNCc1cc(OC)c2c(c1)C(=O)c1cc(OC)cc(OC)c1C2=O | 17 | 0.76 | 9.8 | 13
COc1cccc2c1C(=O)c1c(OC)cc(CN(CCO)CCO)cc1C2=O | 490 | 0.03 | > 50 | 14
CCCCNCc1cc(O)c2c(c1)C(=O)c1cccc(O)c1C2=O | 4.1 | 6.1 | 4.6 | 25
CCN(CC)Cc1cc(O)c2c(c1)C(=O)c1cccc(O)c1C2=O | 1.8 | 7.8 | 2.8 | 14
O=C1c2cccc(O)c2C(=O)c2c(O)cc(Cn3ccnc3)cc21 | 4.8 | 9 | 7.4 | 43
COc1cc(O)c2c(c1)C(=O)c1cc(CN(CCO)CCO)cc(OC)c1C2=O | > 500 | 0.02 | 8.8 | 9.6
O=C1c2cccc(O)c2C(=O)c2c(O)cc(CNCCO)cc21 |  | 17.4 | 0.16 | 15
COc1cc(OC)c2c(c1)C(=O)c1cc(C(Br)Br)cc(OC)c1C2=O | 6 | 9.7 | 41 | 58
COc1cc(O)c2c(c1)C(=O)c1cc(C(Br)Br)cc(O)c1C2=O | 0.19 | 579 | 0.001 | 110
COc1cc(OC)c2c(c1)C(=O)c1cc(CNCCCl)cc(OC)c1C2=O | 5.8 | 3.1 | 32 | 18
CC(C)NC(=O)OCCN(CCOC(=O)NC(C)C)Cc1cc(O)c2c(c1)C(=O)c1cccc(O)c1C2=O | 27 | 0.63 | 27 | 17
CCNCc1cc(O)c2c(c1)C(=O)c1cc(OC)cc(O)c1C2=O | 2.1 | 6.2 | 0.72 | 13

SMILES | IC50 (HL-60) [µM] | Ratio (Nucleic Acid [1]) | IC50 (L1210) [µM] | ID50 (Nucleic Acid [2]) [µM]
CCN(CC)Cc1cc(OC)c2c(c1)C(=O)c1cc(OC)cc(OC)c1C2=O | 7.9 | 0.53 | 6.9 | 4.2
O=C1c2cccc(O)c2C(=O)c2c(O)cc(CNCCCl)cc21 | 7.5 | 5.2 | 7.1 | 39
NCc1cc(O)c2c(c1)C(=O)c1cccc(O)c1C2=O | 11 | 2.3 | 8.5 | 25
COc1cc(O)c2c(c1)C(=O)c1cc(CBr)cc(O)c1C2=O | 25 | 13.6 | 59 | 340
COc1cccc2c1C(=O)c1c(OC)cc(CN(CCCl)CCCl)cc1C2=O | 1.8 | 7.8 | 13 | 14
CNC(=O)OCCN(CCOC(=O)NC)Cc1cc(OC)c2c(c1)C(=O)c1cccc(O)c1C2=O | 12 | 1 | 89 | 12
COc1cc(O)c2c(c1)C(=O)c1cc(C(Br)Br)cc(OC)c1C2=O | 0.097 | 237 | 0.001 | 23
COc1cc(C(Br)Br)cc2c1C(=O)c1c(O)cccc1C2=O | 0.06 | 217 | 4.2e-05 | 13
COc1cc(O)c2c(c1)C(=O)c1cc(CN(CCCl)CCCl)cc(OC)c1C2=O | 0.52 | 10.4 | 3.3 | 5.4
COc1cccc2c1C(=O)c1c(OC)cc(C(Br)Br)cc1C2=O | 2.1 | 4.3 | 0.89 | 9
O=C1c2cccc(O)c2C(=O)c2c(O)cc(CN(CCCl)CCCl)cc21 | 0.18 | 383 |  | 69
COc1cc(O)c2c(c1)C(=O)c1cc(CBr)cc(OC)c1C2=O | 1.7 | 41 | 0.068 | 70
COc1cccc2c1C(=O)c1c(OC)cc(C)cc1C2=O |  | 1.9 | 28 | 19
COc1cc(OC)c2c(c1)C(=O)c1cc(CN(CCO)CCO)cc(OC)c1C2=O | 100 | 0.17 | > 27 | 17
CCN(CC)Cc1cc(OC)c2c(c1)C(=O)c1cc(OC)cc(O)c1C2=O | 6.7 | 26.9 | 6.9 | 180
COc1cccc2c1C(=O)c1c(OC)cc(CBr)cc1C2=O | 4.4 | 2.5 | 9.2 | 11
CNC(=O)OCCN(CCOC(=O)NC)Cc1cc(O)c2c(c1)C(=O)c1cccc(O)c1C2=O | 210 | 0.13 | > 18 | 28
COc1cc(O)c2c(c1)C(=O)c1cc(CN(CCO)CCO)cc(O)c1C2=O | 6.6 | 5.2 | 14 | 45
O=C1c2cccc(O)c2C(=O)c2c(O)cc(CNCCCO)cc21 | 3.2 | 5 | 0.67 | 16
O=C1c2cccc(O)c2C(=O)c2c(O)cc(CBr)cc21 | 7.1 | 2.3 | 8.6 | 16
CCN(CC)Cc1cc(O)c2c(c1)C(=O)c1cc(OC)cc(O)c1C2=O | 3.4 | 10.3 | 1.2 | 35
O=C1c2cccc(O)c2C(=O)c2c(O)cc(CN(CCO)CCO)cc21 | 3.3 | 4.2 | 5.9 | 14
